Measurements as given in ChEMBL document CHEMBL3784976 (J Med Chem, 2016).

Key:
Rattus norvegicus [1] = species: Rattus norvegicus; experiment: Displacement of [3H]nitrendipine from L-type calcium channel dihydropyridine binding site in rat cerebral cortex assessed as remaining radioligand binding at 10 uM after 90 mins by scintillation counting method relative to control; format: tissue-based
Cytochrome P450 3A4 = Cytochrome P450 3A4 (Homo sapiens, UniProt P08684); experiment: Inhibition of CYP3A4 in human liver microsomes using midazolam as substrate by LC-MS/MS analysis in presence of NADPH; format: ADME
[2] = target: T1, Transient receptor potential cation channel subfamily A member 1 (Homo sapiens, UniProt O75762); experiment: Antagonist activity at human TRPA1 expressed in tetracycline-inducible T-REx expression system transfected CHO cells assessed as inhibition of AITC-induced 45Ca2+ uptake preincubated for 1 min followed by AITC addition measured after 12 mins; format: cell-based
T1 sequence (O75762 whole entry): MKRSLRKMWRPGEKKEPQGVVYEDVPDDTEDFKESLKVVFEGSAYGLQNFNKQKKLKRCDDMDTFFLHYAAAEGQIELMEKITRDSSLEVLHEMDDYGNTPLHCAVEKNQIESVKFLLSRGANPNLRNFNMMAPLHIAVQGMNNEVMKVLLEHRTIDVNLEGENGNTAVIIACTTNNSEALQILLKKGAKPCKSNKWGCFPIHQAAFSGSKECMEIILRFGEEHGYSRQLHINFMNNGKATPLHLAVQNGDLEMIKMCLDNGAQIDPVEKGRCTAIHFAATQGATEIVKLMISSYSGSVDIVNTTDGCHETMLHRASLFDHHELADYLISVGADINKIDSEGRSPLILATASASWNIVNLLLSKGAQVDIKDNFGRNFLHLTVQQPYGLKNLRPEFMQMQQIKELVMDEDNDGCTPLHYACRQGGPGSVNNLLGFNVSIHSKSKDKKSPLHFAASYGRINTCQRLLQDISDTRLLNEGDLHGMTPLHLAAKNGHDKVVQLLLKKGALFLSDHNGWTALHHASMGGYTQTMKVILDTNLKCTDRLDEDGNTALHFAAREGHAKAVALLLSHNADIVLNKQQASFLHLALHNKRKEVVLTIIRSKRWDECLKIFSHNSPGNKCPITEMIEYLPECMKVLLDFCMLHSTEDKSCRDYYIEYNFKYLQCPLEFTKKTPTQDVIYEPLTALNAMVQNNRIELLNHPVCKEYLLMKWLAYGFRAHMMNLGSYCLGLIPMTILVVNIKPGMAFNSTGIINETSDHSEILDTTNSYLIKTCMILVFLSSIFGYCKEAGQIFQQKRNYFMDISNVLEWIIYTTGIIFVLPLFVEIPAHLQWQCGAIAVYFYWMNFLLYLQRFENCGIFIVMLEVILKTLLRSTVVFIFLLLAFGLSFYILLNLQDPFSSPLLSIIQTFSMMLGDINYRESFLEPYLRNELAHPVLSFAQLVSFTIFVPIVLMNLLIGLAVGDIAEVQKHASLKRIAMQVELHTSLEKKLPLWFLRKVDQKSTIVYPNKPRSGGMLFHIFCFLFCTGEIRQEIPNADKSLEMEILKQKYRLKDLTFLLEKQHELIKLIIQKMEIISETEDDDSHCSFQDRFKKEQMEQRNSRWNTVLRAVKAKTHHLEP

[3] = target: D(2) dopamine receptor (Homo sapiens) (UniProt P14416); experiment: Displacement of [3H]methyl-spiperone from human recombinant dopamine D2S receptor expressed in HEK293 cells assessed as remaining radioligand binding at 10 uM after 60 mins by scintillation counting method relative to control; format: cell-based
Chain of D(2) dopamine receptor (Homo sapiens) (P14416 whole entry): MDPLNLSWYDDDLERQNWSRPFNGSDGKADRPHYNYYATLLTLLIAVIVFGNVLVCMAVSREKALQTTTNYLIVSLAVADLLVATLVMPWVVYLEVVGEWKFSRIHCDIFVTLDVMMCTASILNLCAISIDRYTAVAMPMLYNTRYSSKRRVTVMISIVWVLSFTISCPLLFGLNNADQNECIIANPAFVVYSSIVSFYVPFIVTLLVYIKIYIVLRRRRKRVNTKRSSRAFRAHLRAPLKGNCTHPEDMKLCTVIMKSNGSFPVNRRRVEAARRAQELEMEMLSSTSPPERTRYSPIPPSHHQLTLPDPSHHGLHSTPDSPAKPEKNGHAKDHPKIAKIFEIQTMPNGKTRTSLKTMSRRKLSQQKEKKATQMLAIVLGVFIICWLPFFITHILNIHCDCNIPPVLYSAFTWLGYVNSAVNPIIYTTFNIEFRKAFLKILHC

[4] = target: Sodium-dependent dopamine transporter (Homo sapiens) (UniProt Q01959); experiment: Displacement of [3H]BTCP from human recombinant dopamine transporter expressed in CHO cells assessed as remaining radioligand binding at 10 uM after 120 mins by scintillation counting method relative to control; format: cell-based
Chain of Sodium-dependent dopamine transporter (Homo sapiens) (Q01959 whole entry): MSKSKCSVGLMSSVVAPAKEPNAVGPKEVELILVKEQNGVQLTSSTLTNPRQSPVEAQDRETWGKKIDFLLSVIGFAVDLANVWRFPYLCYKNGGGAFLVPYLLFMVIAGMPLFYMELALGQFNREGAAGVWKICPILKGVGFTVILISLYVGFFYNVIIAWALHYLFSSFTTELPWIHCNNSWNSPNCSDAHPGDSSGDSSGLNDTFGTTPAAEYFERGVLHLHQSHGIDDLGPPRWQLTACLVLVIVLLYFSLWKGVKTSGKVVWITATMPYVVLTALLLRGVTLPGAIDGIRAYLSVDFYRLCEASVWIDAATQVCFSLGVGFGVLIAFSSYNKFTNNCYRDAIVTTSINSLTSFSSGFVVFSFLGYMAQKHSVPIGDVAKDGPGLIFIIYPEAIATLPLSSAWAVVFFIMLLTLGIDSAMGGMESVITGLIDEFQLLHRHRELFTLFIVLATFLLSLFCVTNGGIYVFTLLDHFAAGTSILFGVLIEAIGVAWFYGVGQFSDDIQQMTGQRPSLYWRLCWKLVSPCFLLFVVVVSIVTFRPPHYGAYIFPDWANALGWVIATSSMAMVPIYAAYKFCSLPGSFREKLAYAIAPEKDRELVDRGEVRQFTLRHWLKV

Cavia porcellus = species: Cavia porcellus; experiment: Displacement of [3H]NBTI from adenosine transporter in guinea pig cerebral cortex assessed as remaining radioligand binding at 10 uM after 30 mins by scintillation counting method relative to control; format: tissue-based
[5] = target: T1, Transient receptor potential cation channel subfamily A member 1; experiment: Agonist activity at human TRPA1 expressed in tetracycline-inducible T-REx expression system transfected CHO cells by 45Ca2+ uptake assay; format: cell-based
Rattus norvegicus [6] = experiment: Antinociceptive activity in po dosed Harlan Sprague-Dawley rat assessed as inhibition of AITC-induced paw flinches pretreated for 1 hr followed by AITC injection measured for 1 min post injection; format: functional, organism-based
Outline: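 Rats were dosed orally with vehicle (2% HPMC/1% Tween-80) or antagonist at 1, 3, 10 or 30 mg/kg. After 1 h, 0.1% AITC was injected into the left ventral hind paw. Flinching was recorded over the first minute post-injection. Unbound plasma concentrations were measured at 1 h (n = 8 per dose).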

[7] = target: Urotensin-2 receptor (Homo sapiens) (UniProt Q9UKP6); experiment: Displacement of [125I]urotensin-2 from human recombinant urotensin-2 receptor expressed in CHO cells assessed as remaining radioligand binding at 10 uM after 120 mins by scintillation counting method relative to control; format: cell-based
Chain of Urotensin-2 receptor (Homo sapiens) (Q9UKP6 whole entry): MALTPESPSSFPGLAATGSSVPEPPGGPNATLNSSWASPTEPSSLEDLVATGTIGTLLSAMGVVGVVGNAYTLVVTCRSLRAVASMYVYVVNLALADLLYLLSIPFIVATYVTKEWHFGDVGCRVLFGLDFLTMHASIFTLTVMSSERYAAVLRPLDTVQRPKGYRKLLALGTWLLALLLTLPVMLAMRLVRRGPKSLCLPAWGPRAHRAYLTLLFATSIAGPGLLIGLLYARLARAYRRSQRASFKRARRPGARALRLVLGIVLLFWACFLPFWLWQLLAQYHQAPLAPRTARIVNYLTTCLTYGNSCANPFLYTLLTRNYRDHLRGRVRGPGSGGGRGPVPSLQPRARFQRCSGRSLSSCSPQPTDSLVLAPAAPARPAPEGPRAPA

[8] = Half life in rat at 0.5 mg/kg, iv administered as single dose; format: ADME, organism-based; settings: in vivo
Outline: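 Single intravenous dose of 0.5 mg/kg given to rats, formulated in 100% DMSO.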

[9] = Ratio of unbound plasma concentration in Harlan Sprague-Dawley rat model of AITC-induced flinching at 1 mg/kg, po to IC50 for rat TRPA1 expressed in tetracycline-inducible T-REx expression system transfected CHO cells by 45Ca2+ uptake assay; format: ADME, organism-based; settings: in vivo
Outline: (§1)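 Rats dosed orally at 1, 3, 10 or 30 mg/kg in 2% HPMC/1% Tween-80 vehicle. After 1 h, unbound plasma concentration measured (n = 8 per dose), intraplantar AITC (0.1%) given and flinching scored over the first minute. Unbound concentration divided by in vitro rat TRPA1 45Ca2+ IC50.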

[10] = Apparent intrinsic clearance in human liver microsomes; format: ADME; settings: read-out: CLH(app)
[11] = Ratio of unbound plasma concentration in Harlan Sprague-Dawley rat model of AITC-induced flinching at 30 mg/kg, po to IC50 for rat TRPA1 expressed in tetracycline-inducible T-REx expression system transfected CHO cells by 45Ca2+ uptake assay; format: ADME, organism-based; settings: in vivo; outline: as §1
[12] = Half life in rat at 30 mg/kg, po; format: ADME, organism-based; settings: in vivo
Outline: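 Rats dosed orally at 30 mg/kg, or 10 mg/kg for one analogue, in 1% Tween 80/2% HPMC/97% water with methanesulfonic acid, pH 2.2.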

[13] = target: Kappa-type opioid receptor (Rattus norvegicus) (UniProt P34975); experiment: Displacement of [3H]U-69593 from rat recombinant kappa opioid receptor expressed in CHO cells assessed as remaining radioligand binding at 10 uM after 60 mins by scintillation counting method relative to control; format: cell-based
Chain of Kappa-type opioid receptor (Rattus norvegicus) (P34975 whole entry): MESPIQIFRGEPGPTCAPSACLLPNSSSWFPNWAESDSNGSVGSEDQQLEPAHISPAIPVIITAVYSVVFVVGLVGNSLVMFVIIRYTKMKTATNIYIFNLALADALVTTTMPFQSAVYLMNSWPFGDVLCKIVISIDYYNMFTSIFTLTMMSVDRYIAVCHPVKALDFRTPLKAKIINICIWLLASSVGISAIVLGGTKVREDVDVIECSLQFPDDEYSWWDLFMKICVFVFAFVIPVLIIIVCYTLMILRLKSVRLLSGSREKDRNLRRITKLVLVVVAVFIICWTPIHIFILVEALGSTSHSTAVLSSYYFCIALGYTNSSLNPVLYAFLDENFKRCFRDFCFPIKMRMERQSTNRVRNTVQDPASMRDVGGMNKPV

[14] = Clearance in rat at 0.5 mg/kg, iv as single dose; format: ADME, organism-based; settings: in vivo
Rattus norvegicus [15] = species: Rattus norvegicus; experiment: Displacement of [35S]TBPS from GABA gated chloride channel in rat cerebral cortex assessed as remaining radioligand binding at 10 uM after 120 mins by scintillation counting method relative to control; format: tissue-based
[16] = target: Alpha-2A adrenergic receptor (Homo sapiens) (UniProt P08913); experiment: Displacement of [3H]RX-821002 from human recombinant adrenergic alpha2A expressed in CHO cells assessed as remaining radioligand binding at 10 uM after 60 mins by scintillation counting method relative to control; format: cell-based
Chain of Alpha-2A adrenergic receptor (Homo sapiens) (P08913 whole entry): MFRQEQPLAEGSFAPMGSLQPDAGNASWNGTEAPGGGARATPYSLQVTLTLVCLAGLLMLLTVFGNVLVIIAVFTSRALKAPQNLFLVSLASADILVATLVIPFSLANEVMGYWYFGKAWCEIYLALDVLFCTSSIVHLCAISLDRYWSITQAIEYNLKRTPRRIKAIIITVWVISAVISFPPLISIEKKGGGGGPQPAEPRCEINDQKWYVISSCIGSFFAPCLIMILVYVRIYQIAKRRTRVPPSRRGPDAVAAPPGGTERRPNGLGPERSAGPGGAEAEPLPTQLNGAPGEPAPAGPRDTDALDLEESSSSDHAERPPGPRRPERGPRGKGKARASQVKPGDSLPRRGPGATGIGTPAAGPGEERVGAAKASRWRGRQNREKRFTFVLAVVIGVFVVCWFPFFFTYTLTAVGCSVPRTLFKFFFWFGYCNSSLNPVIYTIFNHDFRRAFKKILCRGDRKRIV

Jurkat = experiment: Displacement of [3H]DTG from sigma receptor in human Jurkat cells assessed as remaining radioligand binding at 10 uM after 120 mins by scintillation counting method relative to control; format: cell-based
Rattus norvegicus [17] = experiment: In vivo inhibition of TRPA1 in Harlan Sprague-Dawley rat model of AITC-induced flinching assessed as unbound plasma concentration based IC50; format: functional, organism-based
Outline: (§2)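 Rats were given vehicle (2% HPMC/1% Tween-80) or compound orally at 1, 3, 10 or 30 mg/kg. After 1 h, 0.1% AITC was injected into one left ventral hind paw, and nocifensive flinching was recorded over the first minute. Unbound plasma concentration was measured at 1 h, n = 8 per dose. In vivo IC50/IC90 came from the exposure–response relationship across individual animals.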

[18] = target: Alpha-1A adrenergic receptor (Homo sapiens) (UniProt P35348); experiment: Displacement of [3H]prazosin from human recombinant adrenergic alpha1A expressed in CHO cells assessed as remaining radioligand binding at 10 uM after 60 mins by scintillation counting method relative to control; format: cell-based
Chain of Alpha-1A adrenergic receptor (Homo sapiens) (P35348 whole entry): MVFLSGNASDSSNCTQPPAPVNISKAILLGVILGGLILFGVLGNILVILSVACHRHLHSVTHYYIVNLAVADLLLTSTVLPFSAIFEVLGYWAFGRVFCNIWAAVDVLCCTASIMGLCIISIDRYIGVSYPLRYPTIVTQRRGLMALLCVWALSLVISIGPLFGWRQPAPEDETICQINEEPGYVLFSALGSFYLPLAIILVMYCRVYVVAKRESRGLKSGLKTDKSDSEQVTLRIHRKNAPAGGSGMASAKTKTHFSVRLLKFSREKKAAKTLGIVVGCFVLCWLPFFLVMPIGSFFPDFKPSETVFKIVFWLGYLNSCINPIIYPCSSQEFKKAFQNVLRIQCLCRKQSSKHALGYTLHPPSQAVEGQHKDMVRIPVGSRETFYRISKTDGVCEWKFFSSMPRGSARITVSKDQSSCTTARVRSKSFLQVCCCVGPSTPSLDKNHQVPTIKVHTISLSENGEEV

Plasma = experiment: Unbound plasma concentration in Harlan Sprague-Dawley rat model of AITC-induced flinching at 10 mg/kg, po at 1 hr; format: ADME, organism-based; settings: in vivo; outline: as §2
MDR1 (human) = experiment: Efflux ratio of apparent permeability from basolateral to apical side over apical to basolateral side in MDCK cells expressing human MDR1 after 120 mins by LC-MS/MS analysis; format: ADME, cell-based, Canis lupus familiaris; settings: dog
Outline: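 Efflux ratio taken as Papp B→A / Papp A→B, measured in MDR1-transfected MDCK cells against MDCK vector-control cells.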

[19] = Ratio of fCmax in rat at 30 mg/kg, po to IC50 for rat TRPA1 expressed in tetracycline-inducible T-REx expression system transfected CHO cells by 45Ca2+ uptake assay
[20] = target: 5-hydroxytryptamine receptor 5A (Homo sapiens) (UniProt P47898); experiment: Displacement of [3H]LSD from human recombinant 5HT5A receptor expressed in HEK293 cells assessed as remaining radioligand binding at 10 uM after 120 mins by scintillation counting method relative to control; format: cell-based
Chain of 5-hydroxytryptamine receptor 5A (Homo sapiens) (P47898 whole entry): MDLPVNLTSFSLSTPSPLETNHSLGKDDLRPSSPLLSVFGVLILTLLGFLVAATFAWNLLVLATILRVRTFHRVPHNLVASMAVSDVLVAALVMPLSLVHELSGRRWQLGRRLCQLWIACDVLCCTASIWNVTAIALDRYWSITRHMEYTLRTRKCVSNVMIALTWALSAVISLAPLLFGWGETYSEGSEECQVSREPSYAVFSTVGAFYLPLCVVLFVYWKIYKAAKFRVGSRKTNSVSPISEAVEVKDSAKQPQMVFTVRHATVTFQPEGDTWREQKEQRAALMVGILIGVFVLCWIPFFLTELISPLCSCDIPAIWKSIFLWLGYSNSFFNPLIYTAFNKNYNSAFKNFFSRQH

[21] = target: Beta-1 adrenergic receptor (Homo sapiens) (UniProt P08588); experiment: Displacement of (-)-[3H]CGP-12177 from human recombinant adrenergic beta1 receptor expressed in HEK293 cells assessed as remaining radioligand binding at 10 uM after 60 mins by scintillation counting method relative to control; format: cell-based
Chain of Beta-1 adrenergic receptor (Homo sapiens) (P08588 whole entry, looked up): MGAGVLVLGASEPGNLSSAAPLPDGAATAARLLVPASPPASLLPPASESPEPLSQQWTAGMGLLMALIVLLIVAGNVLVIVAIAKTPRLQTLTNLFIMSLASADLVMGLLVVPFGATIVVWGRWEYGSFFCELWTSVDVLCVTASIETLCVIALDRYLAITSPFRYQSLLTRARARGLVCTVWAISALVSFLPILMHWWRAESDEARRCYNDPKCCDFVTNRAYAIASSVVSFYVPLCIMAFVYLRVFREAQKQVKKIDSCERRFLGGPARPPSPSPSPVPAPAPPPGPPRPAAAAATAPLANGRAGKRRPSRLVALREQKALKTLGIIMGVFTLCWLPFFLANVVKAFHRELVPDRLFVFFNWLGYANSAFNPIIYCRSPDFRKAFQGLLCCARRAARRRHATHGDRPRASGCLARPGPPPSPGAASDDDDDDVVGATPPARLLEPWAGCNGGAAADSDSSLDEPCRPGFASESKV

Cn1cnc2ncn(Cc3nc(CCc4ccc(Cl)cc4)no3)c(=O)c21
Activity (Rattus norvegicus [1]): > 77%
IC50 (Cytochrome P450 3A4): > 27000 nM
IC50 [2]: 131 nM
Activity [3]: > 77%
Activity [4]: > 77%
Activity (Cavia porcellus): > 77%
EC50 [5]: > 40000 nM
inhibition (Rattus norvegicus [6]): Dose-dependent effect
Activity [7]: > 77%
half-life [8]: 0.6 h
Ratio [9]: 0.72
microsomal CLint [10]: < 14 µL/min/mg
Ratio [11]: 30.3
half-life [12]: 2.8 h
Activity [13]: > 77%
clearance [14]: 41.7 mL/min/kg
Activity (Rattus norvegicus [15]): > 77%
Activity [16]: > 77%
Activity (Jurkat): > 77%
IC50 (Rattus norvegicus [17]): 350 nM
Activity [18]: > 77%
Cp(f) (Plasma): 580 nM
efflux ratio at 2 h (MDR1 (human)): 1.3
Ratio [19]: 31
Activity [20]: > 77%
Activity [21]: > 77%
